≈ marks a conversion by molar mass, not a printed value.
What was measured:
Type in all cases: functional
Citrobacter freundii [1] = assay: Antimicrobial activity against aac(6')-Ib-cr-positive Citrobacter freundii JS33T harboring qnrA gene by agar dilution method in presence of Tazobactam
How it was run: (§1)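 MICs were determined by the CLSI agar dilution method (M7-A7) and interpreted against CLSI M100-S17 breakpoints.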

Klebsiella pneumoniae [2] = assay: Antimicrobial activity against aac(6')-Ib-cr-positive Klebsiella pneumoniae JN132 harboring GyrA S83I, ParC S80I mutant, wild-type GyrB and qnrB genes by agar dilution method in presence of Tazobactam
How it was run: (§2)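 MICs measured by CLSI agar dilution (M7-A7) and interpreted against CLSI M100-S17 breakpoints. Strains were clinical Enterobacteriaceae isolates or the azide-resistant E. coli J53 recipient.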

Klebsiella pneumoniae [3] = assay: Antimicrobial activity against aac(6')-Ib-cr-positive Klebsiella pneumoniae JN41T harboring qnrB gene by agar dilution method in presence of Tazobactam
How it was run: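 Transconjugants were made by conjugating a qnr/aac(6')-Ib-cr donor with azide-resistant E. coli J53. Selection used Trypticase soy agar with sodium azide 150 µg/ml and sulfamethoxazole 180 µg/ml. […] MICs were read by CLSI agar dilution (M7-A7) and interpreted per M100-S17.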

Klebsiella pneumoniae [4] = assay: Antimicrobial activity against aac(6')-Ib-cr-negative Klebsiella pneumoniae SY22 harboring GyrA S83I, ParC S80I mutant, wild-type GyrB and qnrS genes by agar dilution method in presence of Tazobactam; how it was run: as §2
Klebsiella pneumoniae [5] = assay: Antimicrobial activity against aac(6')-Ib-cr-positive Klebsiella pneumoniae JN41 harboring GyrA S83I, ParC S80I mutant, wild-type GyrB and qnrB genes by agar dilution method in presence of Tazobactam; how it was run: as §2
Enterobacter cloacae [6] = assay: Antimicrobial activity against aac(6')-Ib-cr-negative Enterobacter cloacae FJ67 harboring […] and qnrS genes by agar dilution method in presence of Tazobactam; how it was run: as §1
Citrobacter freundii [7] = assay: Antimicrobial activity against aac(6')-Ib-cr-positive Citrobacter freundii TJ15T harboring wild-type GyrA, ParC, GyrB genes by agar dilution method in presence of Tazobactam; how it was run: as §1
Citrobacter freundii [8] = assay: Antimicrobial activity against aac(6')-Ib-cr-positive Citrobacter freundii TJ15 harboring GyrA T83I, ParC S80I mutant, wild-type GyrB, qnrB genes by agar dilution method in presence of Tazobactam; how it was run: as §1
Klebsiella pneumoniae [9] = assay: Antimicrobial activity against aac(6')-Ib-cr-positive Klebsiella pneumoniae JN41T harboring qnrB gene by agar dilution method in presence of clavulanic acid
How it was run: (§3)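 Transconjugants came from conjugation of qnr and/or aac(6')-Ib-cr-carrying donors with azide-resistant E. coli J53. […] MICs were determined by CLSI agar dilution (M7-A7) and interpreted by M100-S17.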

Klebsiella pneumoniae [10] = assay: Antimicrobial activity against aac(6')-Ib-cr-positive Klebsiella pneumoniae WH99 harboring wild-type GyrA, ParC, GyrB and qnrB genes by agar dilution method in presence of clavulanic acid; how it was run: as §2
Klebsiella pneumoniae [11] = assay: Antimicrobial activity against aac(6')-Ib-cr-positive Klebsiella pneumoniae JN41 harboring GyrA S83I, ParC S80I mutant, wild-type GyrB and qnrB genes by agar dilution method in presence of clavulanic acid
How it was run: (§4)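 MICs were determined by CLSI agar dilution (M7-A7) and interpreted by CLSI M100-S17 breakpoints. The curator's line names the β-lactamase inhibitor added.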

Citrobacter freundii [12] = assay: Antimicrobial activity against aac(6')-Ib-cr-positive Citrobacter freundii JS33T harboring qnrA gene by agar dilution method in presence of clavulanic acid; how it was run: as §3
Enterobacter cloacae [13] = assay: Antimicrobial activity against aac(6')-Ib-cr-negative Enterobacter cloacae GZ47 harboring qnrB and qnrS genes by agar dilution method
Citrobacter freundii [14] = assay: Antimicrobial activity against aac(6')-Ib-cr-positive Citrobacter freundii JN1 harboring GyrA T83I, ParC S80I mutant, wild-type GyrB and qnrA genes by agar dilution method; how it was run: as §1
Klebsiella pneumoniae [15] = assay: Antimicrobial activity against aac(6')-Ib-cr-positive Klebsiella pneumoniae SY26T harboring wild-type GyrA, ParC, GyrB and qnrB genes by agar dilution method
How it was run: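 Transconjugants were made by conjugating a qnr/aac(6')-Ib-cr donor with azide-resistant E. coli J53. MICs were read by CLSI agar dilution (M7-A7) and interpreted per M100-S17.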

Klebsiella pneumoniae [16] = assay: Antimicrobial activity against aac(6')-Ib-cr-negative Klebsiella pneumoniae SY22T harboring qnrS gene by agar dilution method in presence of clavulanic acid; how it was run: as §3
Escherichia coli = assay: Antimicrobial activity against aac(6')-Ib-cr-negative Escherichia coli PU12 harboring GyrA S83L mutant, wild-type GyrB, ParC and qnrS genes by agar dilution method in presence of clavulanic acid; how it was run: as §4
Klebsiella pneumoniae [17] = assay: Antimicrobial activity against aac(6')-Ib-cr-positive Klebsiella pneumoniae GZ40 harboring GyrA S83I, ParC S80I mutant, wild-type GyrB and qnrB genes by agar dilution method in presence of clavulanic acid; how it was run: as §2
Klebsiella pneumoniae [18] = assay: Antimicrobial activity against aac(6')-Ib-cr-positive Klebsiella pneumoniae WH99 harboring wild-type GyrA, ParC, GyrB and qnrB genes by agar dilution method
How it was run: (§5)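 MICs were determined on clinical isolates by CLSI agar dilution (M7-A7) and interpreted against CLSI M100-S17 breakpoints.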

Klebsiella pneumoniae [19] = assay: Antimicrobial activity against aac(6')-Ib-cr-positive Klebsiella pneumoniae GZ40 harboring GyrA S83I, ParC S80I mutant, wild-type GyrB and qnrB genes by agar dilution method; how it was run: as §1
Enterobacter cloacae [20] = assay: Antimicrobial activity against aac(6')-Ib-cr-negative Enterobacter cloacae GZ47 harboring qnrB and qnrS genes by agar dilution method in presence of clavulanic acid; how it was run: as §2
Enterobacter cloacae [21] = assay: Antimicrobial activity against aac(6')-Ib-cr-negative Enterobacter cloacae WH42 harboring wild-type GyrA, ParC, GyrB and qnrA genes by agar dilution method
Klebsiella pneumoniae [22] = assay: Antimicrobial activity against aac(6')-Ib-cr-positive Klebsiella pneumoniae SY26 harboring GyrA S83I, ParC S80I mutant, wild-type GyrB and qnrB genes by agar dilution method in presence of clavulanic acid; how it was run: as §2
Klebsiella pneumoniae [23] = assay: Antimicrobial activity against aac(6')-Ib-cr-positive Klebsiella pneumoniae SY26 harboring GyrA S83I, ParC S80I mutant, wild-type GyrB and qnrB genes by agar dilution method; how it was run: as §5
Citrobacter freundii [24] = assay: Antimicrobial activity against aac(6')-Ib-cr-positive Citrobacter freundii JN1 harboring GyrA T83I, ParC S80I mutant, wild-type GyrB and qnrA genes by agar dilution method in presence of clavulanic acid; how it was run: as §1
Citrobacter freundii [25] = assay: Antimicrobial activity against aac(6')-Ib-cr-negative Citrobacter freundii JN64T harboring qnrA gene by agar dilution method in presence of clavulanic acid; how it was run: as §3
Enterobacter cloacae [26] = assay: Antimicrobial activity against aac(6')-Ib-cr-negative Enterobacter cloacae WH42T harboring qnrA gene by agar dilution method in presence of clavulanic acid; how it was run: as §3

`CCN1CCN(C(=O)N[C@@H](C(=O)N[C@@H]2C(=O)N3[C@@H]2SC(C)(C)[C@@H]3C(=O)O)c2ccccc2)C(=O)C1=O` [PIPERACILLIN] was tested, and the MIC (Citrobacter freundii [1]) was 4 µg/mL, the MIC (Klebsiella pneumoniae [2]) was 4 µg/mL and the MIC (Klebsiella pneumoniae [3]) was 2 µg/mL. For the same molecule, the MIC (Klebsiella pneumoniae [4]) was 4 µg/mL, the MIC (Klebsiella pneumoniae [5]) was 4 µg/mL and the MIC (Enterobacter cloacae [6]) was 1 µg/mL. It also gave an MIC (Citrobacter freundii [7]) of 1 µg/mL and an MIC (Citrobacter freundii [8]) of 4 µg/mL.
Work on `CO/N=C(\C(=O)N[C@@H]1C(=O)N2C(C(=O)O)=C(COC(C)=O)CS[C@H]12)c1csc(N)n1` [CEFOTAXIME] yielded an MIC (Klebsiella pneumoniae [9]) of 0.032 µg/mL, an MIC (Klebsiella pneumoniae [10]) of 64 µg/mL and an MIC (Klebsiella pneumoniae [11]) of 0.032 µg/mL. For the same molecule, the MIC (Citrobacter freundii [12]) was 0.032 µg/mL, the MIC (Enterobacter cloacae [13]) was 64 µg/mL (≈ 141 µM) and the MIC (Citrobacter freundii [14]) was over 256 µg/mL. The MIC (Klebsiella pneumoniae [15]) was 4 µg/mL (≈ 8.78 µM), the MIC (Klebsiella pneumoniae [16]) was 0.032 µg/mL and the MIC (Escherichia coli) was 0.032 µg/mL. The MIC (Klebsiella pneumoniae [17]) was 0.5 µg/mL, the MIC (Klebsiella pneumoniae [18]) was 32 µg/mL (≈ 70.3 µM) and the MIC (Klebsiella pneumoniae [19]) was over 256 µg/mL. The MIC (Enterobacter cloacae [20]) was 8 µg/mL, the MIC (Enterobacter cloacae [21]) was 256 µg/mL (≈ 562 µM) and the MIC (Klebsiella pneumoniae [22]) was 8 µg/mL. For the same molecule, the MIC (Klebsiella pneumoniae [23]) was 8 µg/mL (≈ 17.6 µM), the MIC (Citrobacter freundii [24]) was 128 µg/mL and the MIC (Citrobacter freundii [25]) was 0.064 µg/mL. The MIC (Enterobacter cloacae [26]) was 0.032 µg/mL.

— ChEMBL document CHEMBL1275556, “High prevalence of plasmid-mediated quinolone resistance genes qnr and aac(6')-Ib-cr in clinical isolates of Enterobacteriaceae from nine teaching hospitals in China” (2008)
